Measured values taken from ChEMBL document CHEMBL1140591, “Syntheses of novel myxopyronin B analogs as potential inhibitors of bacterial RNA polymerase” (Bioorg Med Chem Lett, 2007).
Values after ≈ are worked out from the molar mass of the structure shown.

How the values were obtained:
[1] = tested on: Escherichia coli; assay: Antibacterial activity against Escherichia coli; format: functional
Summary of the method: (§1)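 MIC determined by growth inhibition testing; the same test was also run against S. aureus.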

[2] = tested on: Escherichia coli; assay: Antibacterial activity against Escherichia coli Tol C mutant; format: functional; summary of the method: as §1
[3] = tested on: Staphylococcus aureus; assay: Antibacterial activity against Staphylococcus aureus; format: functional
[4] = tested on: Escherichia coli; assay: Inhibition of Escherichia coli DNA-dependent RNA polymerase at 10 uM by nucleotide coupled NADPH/pyrophosphate release assay
[5] = tested on: CEM-SS; assay: Cytotoxicity against human CEM-SS cells upto 40 uM after 3 days; format: cell-based; conditions: 72 h
Summary of the method: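 CEM-SS T lymphocytes were incubated with compound for 3 days and then treated with XTT. The signal was read […] at 450 nm/650 nm, and CC50 was determined from the readings.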

[6] = Inhibition of Escherichia coli DNA-dependent RNA polymerase by nucleotide coupled NADPH/pyrophosphate release assay
Summary of the method: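 In the pyrophosphate-release coupled assay, NADPH was monitored by fluorescence (emission ~440 nm) instead of absorbance at 340 nm. Some compounds were also tested by incorporation of radiolabeled nucleotide into RNA.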

**Q.** With `COC(=O)N/C=C/CCC(C)c1cc(O)c(C(=O)NC/C=C(\C)CCC=C(C)C)c(=O)o1` (stereo not drawn) as the molecule, how does the MIC [1] read?
**A.** Its MIC is over 64 µg/mL.

**Q.** What about the MIC [2] of the same molecule?
**A.** The MIC was 16 µg/mL (≈ 35.8 µM).

**Q.** And the MIC [3]?
**A.** Its MIC is over 64 µg/mL.

**Q.** And the inhibition [4]?
**A.** Its inhibition is under 20%.

**Q.** And the Activity [5]?
**A.** Its Activity is “Non-toxic”.

**Q.** With `CCCC/C(C)=C/C=C(\C)C(=O)c1c(O)cc(CCC/C=C/NC(=O)OC)n(C)c1=O` as the molecule, how does the IC50 [6] read?
**A.** The IC50 was 15 µM.

**Q.** What about the MIC [1] of the same molecule?
**A.** Its MIC is over 64 µg/mL.

**Q.** What about the MIC [3] of the same molecule?
**A.** The MIC was over 64 µg/mL.

**Q.** And the Activity [5]?
**A.** The Activity was “Non-toxic”.

**Q.** For `COC(=O)N/C=C/CCCc1cc(O)c(C(=O)/C(C)=C\c2ccco2)c(=O)o1`, which MIC [1] is on record?
**A.** The MIC was over 64 µg/mL.

**Q.** And the MIC [3]?
**A.** Its MIC is over 64 µg/mL.

**Q.** And the inhibition [4]?
**A.** Its inhibition is under 20%.

**Q.** And the Activity [5]?
**A.** Its Activity is “Non-toxic”.

**Q.** Which MIC [1] does the source give for `CCCC/C(C)=C/C=C(\C)C(=O)c1ccc(C(C)CC/C=C/NC(=O)OC)cc1O` (stereo not drawn) here?
**A.** Its MIC is over 64 µg/mL.

**Q.** And the MIC [3]?
**A.** The MIC was over 64 µg/mL.

**Q.** What about the inhibition [4] of the same molecule?
**A.** Its inhibition is 38%.

**Q.** What about the Activity [5] of the same molecule?
**A.** The Activity was “Non-toxic”.

**Q.** Which results are given for `CCCC/C(C)=C/C=C(\C)C(=O)c1c(O)cc([C@H](C)CC/C=C/NC(=O)OC)oc1=O` [MYXOPYRONIN B]?
**A.** IC50 [6]: 0.92 µM; MIC [1]: > 64 µg/mL; MIC [2]: 2 µg/mL (≈ 4.63 µM); MIC [3]: 1 µg/mL (≈ 2.32 µM); Activity [5]: Non-toxic

**Q.** Which results are given for `CCCC/C(C)=C/C=C(\C)C(=O)c1c(O)cc(C(C)CC/C=C/NC(=O)OC)n(C)c1=O` (stereo not drawn)?
**A.** IC50 [6]: 20.5 µM; MIC [1]: > 64 µg/mL; MIC [3]: > 64 µg/mL; Activity [5]: Non-toxic

**Q.** Which IC50 [6] does the source give for `CCCC/C(C)=C/C=C(\C)C(=O)c1c(O)cc(CCC/C=C/NC(=O)OC)oc1=O` [DESMETHYL MYXOPYRONIN B] here?
**A.** Its IC50 is 0.34 µM.

**Q.** What about the MIC [1] of the same molecule?
**A.** The MIC was over 64 µg/mL.

**Q.** And the MIC [2]?
**A.** The MIC was 1 µg/mL (≈ 2.4 µM).

**Q.** And the MIC [3]?
**A.** The MIC was 4 µg/mL (≈ 9.58 µM).

**Q.** What about the Activity [5] of the same molecule?
**A.** The Activity was “Non-toxic”.

**Q.** With `CCCCCC(=O)c1c(O)cc(CCC/C=C/NC(=O)OC)oc1=O` as the molecule, how does the MIC [1] read?
**A.** Its MIC is over 64 µg/mL.

**Q.** What about the MIC [3] of the same molecule?
**A.** Its MIC is over 64 µg/mL.

**Q.** What about the inhibition [4] of the same molecule?
**A.** Its inhibition is under 20%.

**Q.** What about the Activity [5] of the same molecule?
**A.** Its Activity is “Non-toxic”.

**Q.** For `COC(=O)N/C=C/CCCc1cc(O)c(C(=O)/C=C/c2ccc3[nH]ccc3c2)c(=O)o1`, which MIC [1] is on record?
**A.** The MIC was over 64 µg/mL.

**Q.** And the MIC [3]?
**A.** The MIC was over 64 µg/mL.

**Q.** And the inhibition [4]?
**A.** Its inhibition is under 20%.

**Q.** And the Activity [5]?
**A.** Its Activity is “Non-toxic”.

**Q.** Which results are given for `CCCCCCCCC(=O)c1c(O)cc(CCC/C=C/NC(=O)OC)oc1=O`?
**A.** MIC [1]: > 64 µg/mL; MIC [3]: > 64 µg/mL; inhibition [4]: < 20%; Activity [5]: Non-toxic
